The target of data set [1] is T1, ATP-dependent translocase ABCB1 (Homo sapiens, UniProt P08183). In words: Reversal of MDR1-mediated doxorubicin resistance in multidrug resistant human NCI-H460 cells assessed as combination index at 5 uM after 72 hrs by SRB assay. Particulars: nci-h460, 72 h. (Sulforhodamine B stains cellular protein and so reports cell mass.)
Data set [2] addresses T1, ATP-dependent translocase ABCB1. In words: Reversal of MDR1-mediated paclitaxel resistance in multidrug resistant human NCI-H460 cells assessed as combination index at 2.5 uM after 72 hrs by SRB assay. It is filed as cell-based. Particulars: nci-h460, 72 h. The essentials: (§1)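 Resistant NCI-H460/R cells received 1, 2.5 or 5 μM compound simultaneously with 0.0055 μM paclitaxel for 72 h. Growth was read by SRB assay. Relative reversion = IC50 of paclitaxel / IC50 of the combination. Interaction was scored by the combination index method (median effect, multiple drug effect equation).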

Data set [3] shares this target. Description: Reversal of MDR1-mediated paclitaxel resistance in multidrug resistant human NCI-H460 cells assessed as combination index at 5 uM after 72 hrs by SRB assay. It is filed as cell-based. To be noted: nci-h460, 72 h. The method in brief:
as §1

Data set [4] has the same target. In words: Reversal of MDR1-mediated paclitaxel resistance in multidrug resistant human NCI-H460 cells assessed as combination index at 1 uM after 72 hrs by SRB assay. It is filed as cell-based. To be noted: nci-h460, 72 h. The essentials:
as §1

Data set [5] is described as follows: Anticancer activity against human U87MG cells after 72 hrs by SRB assay. It is filed as functional, cell-based, U-87MG ATCC. Particulars: U-87 MG. The method in brief: (§2)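 Cells were seeded in 96-well plates and left overnight: NCI-H460 and DLD-1 at 2000 cells/well, U-87 MG and NCI-H460/R at 4000 cells/well. NCI-H460/R was selected from NCI-H460 and kept in 100 nM doxorubicin. Compound exposure lasted 72 h. Cellular protein was stained with sulforhodamine B, and IC50 was obtained by linear regression.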

A further data set deals with DLD-1. In words: Anticancer activity against human DLD1 cells after 72 hrs by SRB assay. It is filed as functional, cell-based. Particulars: DLD-1, 72 h. The essentials:
as §2

In data set [6] the test system is NCI-H460. Description: Anticancer activity against human NCI-H460 cells after 72 hrs by SRB assay. In kind it is functional, cell-based. To be noted: NCI-H460, 72 h. The essentials: as §2
Data set [7] relates to NCI-H460. In words: Anticancer activity against multidrug resistant human NCI-H460 cells after 72 hrs by SRB assay. In kind it is functional, cell-based. To be noted: NCI-H460, 72 h. The essentials: as §2
The target of data set [8] is T1, ATP-dependent translocase ABCB1. In words: Reversal of MDR1-mediated paclitaxel resistance in human NCI-H460 cells assessed as ratio of compound IC50 to IC50 of paclitaxel at 2.5 uM after 72 hrs by SRB assay. It is filed as cell-based. Particulars: nci-h460, 72 h. The essentials:
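Growth was read by SRB assay. Relative reversion = IC50 of paclitaxel / IC50 of the combination. Interaction was scored by the combination index method (median effect, multiple drug effect equation).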

The target is the same in data set [9]. Description: Reversal of MDR1-mediated paclitaxel resistance in multidrug resistant human NCI-H460 cells assessed as Rho123 accumulation at 5 uM after 30 mins by FACScalibur flow cytometry relative to control. It is filed as cell-based. To be noted: nci-h460, 0.5 h. The essentials: (§3)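 NCI-H460/R cells were grown to 80% confluence, trypsinized and resuspended in medium containing Rho123. They were treated with compound at 5 or 20 μM for 30 min at 37 °C in 5% CO2, and Rho123 fluorescence (FL2-H) was read by flow cytometry. FAR = FL2-H of treated MDR cells / FL2-H of untreated MDR control.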

Data set [10] shares this target. Description: Reversal of MDR1-mediated doxorubicin resistance in human NCI-H460 cells assessed as ratio of compound IC50 to IC50 of paclitaxel at 5 uM after 72 hrs by SRB assay. It is filed as cell-based. To be noted: nci-h460, 72 h, in the assay text read “IC50 of doxorubicin” for “IC50 of paclitaxel”. The method in brief:
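NCI-H460/R cells received 5 μM compound simultaneously with 0.055 μM doxorubicin for 72 h, read by SRB. Relative reversion = IC50 of doxorubicin alone / IC50 of the combination. Values are the mean ± standard deviation of five independent experiments, with IC50 by linear regression.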

The target is the same in data set [11]. In words: Reversal of MDR1-mediated paclitaxel resistance in multidrug resistant human NCI-H460 cells assessed as Rho123 accumulation at 20 uM after 30 mins by FACScalibur flow cytometry relative to control. It is filed as cell-based. To be noted: nci-h460, 0.5 h. The method in brief:
as §3
Background: Flow cytometry measures light scatter and fluorescence of single cells or particles in a stream.

Data set [12] has the same target. In words: Reversal of MDR1-mediated paclitaxel resistance in human NCI-H460 cells assessed as ratio of compound IC50 to IC50 of paclitaxel at 1 uM after 72 hrs by SRB assay. It is filed as cell-based. To be noted: nci-h460, 72 h. The method in brief:
as §1

Consider eight compounds from ChEMBL document CHEMBL1821621, “Isolation and biological evaluation of jatrophane diterpenoids from Euphorbia dendroides” (J Nat Prod, 2011).

What is called IC30 is the point of the concentration-response curve where the effect stands at 30%. By IC50 is commonly meant the concentration that gives 50% inhibition. Read a high IC50 as lower potency.

T1 sequence (P08183 whole entry): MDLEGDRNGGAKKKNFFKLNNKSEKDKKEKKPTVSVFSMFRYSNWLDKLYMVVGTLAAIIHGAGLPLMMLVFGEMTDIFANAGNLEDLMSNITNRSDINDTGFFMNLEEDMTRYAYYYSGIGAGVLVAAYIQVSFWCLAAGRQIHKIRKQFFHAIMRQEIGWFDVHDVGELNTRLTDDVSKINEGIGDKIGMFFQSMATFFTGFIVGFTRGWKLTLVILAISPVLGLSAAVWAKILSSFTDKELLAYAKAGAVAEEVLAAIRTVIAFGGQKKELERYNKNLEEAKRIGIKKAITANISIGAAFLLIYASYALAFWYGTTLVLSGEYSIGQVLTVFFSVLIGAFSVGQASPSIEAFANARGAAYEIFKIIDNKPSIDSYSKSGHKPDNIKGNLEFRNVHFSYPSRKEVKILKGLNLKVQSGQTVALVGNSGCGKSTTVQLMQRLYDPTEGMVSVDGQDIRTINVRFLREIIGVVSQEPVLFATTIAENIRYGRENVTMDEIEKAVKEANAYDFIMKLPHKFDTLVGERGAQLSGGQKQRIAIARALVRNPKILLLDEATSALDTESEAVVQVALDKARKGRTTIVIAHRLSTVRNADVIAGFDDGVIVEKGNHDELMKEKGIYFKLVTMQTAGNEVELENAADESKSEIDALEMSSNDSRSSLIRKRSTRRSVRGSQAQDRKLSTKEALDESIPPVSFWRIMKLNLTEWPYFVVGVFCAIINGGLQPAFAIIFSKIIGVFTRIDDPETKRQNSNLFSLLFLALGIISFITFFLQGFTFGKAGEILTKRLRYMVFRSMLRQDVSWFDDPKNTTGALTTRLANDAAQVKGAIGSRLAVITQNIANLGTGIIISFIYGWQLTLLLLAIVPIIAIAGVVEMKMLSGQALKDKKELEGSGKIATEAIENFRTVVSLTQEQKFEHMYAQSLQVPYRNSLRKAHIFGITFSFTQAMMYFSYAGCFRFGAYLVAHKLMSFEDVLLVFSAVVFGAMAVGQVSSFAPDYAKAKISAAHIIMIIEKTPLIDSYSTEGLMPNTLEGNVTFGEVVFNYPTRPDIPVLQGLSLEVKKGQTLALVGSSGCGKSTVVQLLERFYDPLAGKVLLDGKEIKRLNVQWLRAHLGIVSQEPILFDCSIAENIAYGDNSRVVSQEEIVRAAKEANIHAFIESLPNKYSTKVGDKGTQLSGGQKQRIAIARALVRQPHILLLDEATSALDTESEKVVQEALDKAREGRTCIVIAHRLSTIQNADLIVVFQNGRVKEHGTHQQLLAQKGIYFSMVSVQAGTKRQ

As for `COc1ccc(CCN(C)CCCC(C#N)(c2ccc(OC)c(OC)c2)C(C)C)cc1OC` (stereo not drawn), the “fractional inhibitory concentration index (FICI)” value in data set [1] is listed as less than 0.5; in [2], less than 0.5; in data set [3] it was less than 0.5; in [4] it was less than 1.
In the case of `CC1=C[C@@H]2[C@H](C1=O)[C@H](O)C(C)=C[C@H]1[C@@H]3C(C)(C)[C@]3(OC(=O)C(C)C)[C@H](OC(=O)c3ccccc3)[C@@H](C)[C@]21O` [EUPHODENDRIANE A], the IC30 in data set [5] turned out to be 33.2 µM; in the data set with DLD-1 it was 13.3 µM; in the data set on NCI-H460 [6] it was 7 µM; in the data set with NCI-H460 [7] it was 15.7 µM. Further, the IC50 in data set [5] was 60.1 µM; in the data set on DLD-1 it was 27.4 µM; in the data set on NCI-H460 [6] it was 14.3 µM; in the data set with NCI-H460 [7], 26 µM.
As for `C=C1[C@@H](OC(=O)C(C)C)[C@@H](OC(C)=O)[C@@H](OC(=O)c2cccnc2)C(C)(C)/C=C/[C@@H](C)C(=O)[C@@]2(O)C[C@H](C)[C@H](OC(=O)CC)[C@@H]2[C@H]1OC(C)=O` [EUPHODENDROPHANE A], the IC30 in data set [5] turned out to be 74.7 µM; in the data set with DLD-1 it was 7.3 µM; in the data set on NCI-H460 [6], 31 µM; with NCI-H460 [7], 26.6 µM. For the same compound, the IC50 turned out to be 155 µM in data set [5], 59.3 µM with DLD-1, 46.6 µM with NCI-H460 [6] and 44.8 µM in the data set with NCI-H460 [7]. The “Ratio IC50” value in data set [8] was 19; in data set [10] it was 19; in data set [12], 3. In addition, the Ratio amounted to 2.1 in data set [9] and 3.2 in [11]. For the same compound, the “fractional inhibitory concentration index (FICI)” value in data set [1] was less than 0.5; in [2], less than 1; in data set [3], less than 0.5; in data set [4], less than 0.5.
Turning to `C=C1[C@@H](OC(=O)C(C)C)[C@@H](OC(C)=O)[C@@H](OC(=O)c2cccnc2)C(C)(C)/C=C/[C@@H](C)C(=O)[C@@]2(O)C[C@H](C)[C@H](OC(=O)C(C)C)[C@@H]2[C@H]1OC(C)=O` [EUPHODENDROPHANE B], the IC30 in data set [5] came out at 6.8 µM; with DLD-1 it was 4.8 µM; in the data set on NCI-H460 [6], 6.1 µM; with NCI-H460 [7], 3.9 µM. Moreover, the concentration for half-maximal inhibition (IC50) in [5] was determined as 108 µM; in the data set on DLD-1, 22.1 µM; in the data set with NCI-H460 [6], 16.2 µM; with NCI-H460 [7], 17.2 µM. Also, the results for the “Ratio IC50” value in data set [8], in data set [10] and in data set [12] were 25, 28 and 11, respectively. Besides, the Ratio in data set [9] was found to be 1.9; in [11] it was 3. Moreover, the “fractional inhibitory concentration index (FICI)” value in data set [1] is less than 0.5; in data set [2] it was less than 1; in data set [3], less than 0.5; in data set [4] it was less than 1.
Regarding `C=C1[C@@H](OC(C)=O)[C@@H](OC(=O)c2ccccc2)[C@@H](OC(C)=O)C(C)(C)/C=C/[C@@H](C)C(=O)[C@@]2(O)C[C@H](C)[C@H](OC(=O)C(C)C)[C@@H]2[C@H]1OC(C)=O` [EUPHODENDROPHANE D], the IC30 was 10.4 µM in data set [5], 14.2 µM with DLD-1, 11.7 µM in the data set with NCI-H460 [6] and 14.6 µM in the data set on NCI-H460 [7]. The IC50 in [5] is 52.6 µM; with DLD-1, 42.7 µM; with NCI-H460 [6] it was 21.3 µM; in the data set on NCI-H460 [7] it was 30.1 µM.
As for `C=C1[C@@H](OC(=O)C(C)C)[C@@H](OC(=O)c2ccccc2)[C@@H](OC(C)=O)C(C)(C)/C=C/[C@@H](C)C(=O)[C@@]2(O)C[C@H](C)[C@H](OC(=O)CC)[C@@H]2[C@H]1OC(C)=O` [EUPHODENDROPHANE E], the IC30 was determined as 14.1 µM in data set [5], 13.7 µM with DLD-1, 8.3 µM in the data set with NCI-H460 [6] and 15.2 µM in the data set with NCI-H460 [7]. Further, the IC50 in data set [5] was determined as 73.1 µM; with DLD-1, 37.9 µM; in the data set on NCI-H460 [6], 21.9 µM; in the data set on NCI-H460 [7], 49.8 µM.
Consider `CC(=O)OC/C1=C/[C@H]2[C@@H](OC(C)=O)[C@](C)(OC(C)=O)C[C@]2(OC(C)=O)C(=O)[C@H](C)/C=C/C(C)(C)[C@H](OC(=O)c2cccnc2)[C@H](OC(C)=O)[C@@H]1OC(=O)C(C)C` [EUPHODENDROPHANE F], for which the IC30 in [5] was 27.3 µM; in the data set with DLD-1 it was 38.8 µM; with NCI-H460 [6] it was 4.8 µM; in the data set on NCI-H460 [7], 51.9 µM. For the same compound, the IC50 is 65.5 µM in data set [5], 75.3 µM in the data set on DLD-1, 14.8 µM in the data set on NCI-H460 [6] and 90.8 µM in the data set with NCI-H460 [7].
`CC(=O)O[C@H]1C(=O)[C@@]2(C)[C@H]([C@H](OC(=O)c3ccccc3)[C@]3(O)C[C@H](OC(=O)[C@H](O)[C@@H](NC(=O)c4ccccc4)c4ccccc4)C(C)=C1C3(C)C)[C@]1(OC(C)=O)CO[C@@H]1C[C@@H]2O` [PACLITAXEL]: the IC30 in [5] was 0.049 µM; with DLD-1, 0.023 µM; in the data set on NCI-H460 [6], 0.0036 µM; with NCI-H460 [7], 0.44 µM. For the same compound, the IC50 in [5] was 0.09 µM; in the data set with DLD-1, 0.039 µM; in the data set with NCI-H460 [6], 0.0094 µM; in the data set with NCI-H460 [7], 2.08 µM.
